Measured values of several laboratories.
Read-out: cell growth or viability

Structure (SMILES)	cell line	test	setting	quantity	value
Cc1cc(=O)oc2ccc(-c3cc(-c4ccccc4)nc(N)n3)c(O)c12	KB	MTT	8 µg/mL, 72 h	inhibition	0%
COC(=O)COc1ccc(NC(=O)C2(c3cccc(Br)c3)CC2)c(C)c1	U-937	ATP luminescence	72 h	GI50	3.2 µM
Cc1cc(=O)oc2ccc(-c3cc(-c4cccc(Cl)c4)nc(N)n3)c(O)c12	KB	MTT	32 µg/mL, 72 h	inhibition	16%
C=CC(=O)N1CCC[C@@H](n2nc(-c3ccc(Oc4ccccc4)cc3)c3c(N)ncnc32)C1	U-937	ATP luminescence	72 h	GI50	6.4 µM
C=CC(=O)N1CCN(c2cc(-c3noc([C@@]4(C)CCCc5sc(N)c(C#N)c54)n3)nc(N3CCN(C)C[C@@H]3C)c2)CC1	LS-513		5 days	EC50	4.7 µM
COc1ccc(-c2cc(-c3ccc4oc(=O)cc(C)c4c3O)nc(N)n2)cc1	KB	MTT	128 µg/mL, 72 h	inhibition	28%
COc1cc(-c2ccc(-c3ccc(C(=N)N)nc3)s2)cc(OC)c1OC	IGROV-1	SRB		GI50	2.63 µM
COC(=O)COc1cccc(NC(=O)C2(c3cccc(C)c3)CC2)c1	U-937	ATP luminescence	72 h	GI50	> 200 µM
Cc1cc(=O)oc2ccc(-c3cc(-c4ccc(Br)cc4)nc(N)n3)c(O)c12	KB	MTT	2 µg/mL, 72 h	inhibition	0%
C=CC(=O)N1CCC[C@@H](n2nc(-c3ccc(Oc4ccccc4)cc3)c3c(N)ncnc32)C1	MINO	ATP luminescence	72 h	GI50	6.31 µM
COC(=O)COc1ccc(NC(=O)C2(c3ccc(F)cc3)CC2)cc1	U-937	ATP luminescence	72 h	GI50	5.9 µM
CC(C)C[C@H](NC(=O)[C@H](Cc1ccccc1)NC(=O)c1cnccn1)B(O)O	SNU1	ATP luminescence		IC50	0.014 µM
COC(=O)COc1cccc(NC(=O)C2(c3cccc(Br)c3)CC2)c1	U-937	ATP luminescence	72 h	GI50	3.5 µM
Cn1nnc2c(C(N)=O)ncn2c1=O	SNU1			EC50	243 µM
